# Results gathered from unrelated publications.
# Target: Tyrosine-protein kinase FRK (FRK, Homo sapiens, UniProt P42685)
SMILES,test,conditions,measurement,result
COc1ncccc1-c1cnn2ccc(N3CCN(C(=O)OC(C)C)CC3)nc12,"binding, competition with immobilised ligand",1 µM,remaining binding,63%
Cn1cc(-c2cc(F)cc(N3CCn4c(cc5c4CCCC5)C3=O)c2CO)cc(Nc2ccc(N3CCN(C4COC4)CC3)cn2)c1=O,"enzyme activity, inhibitor",0.1 µM,inhibition,15%
O=c1[nH]c2ccccc2n1C1CCN(Cc2ccc(-c3[nH]c4cc5ncnc5cc4nc3-c3ccccc3)cc2)CC1,cell-free assay,0.5 µM,remaining signal,102%
Cn1cncc1[C@](O)(COc1ccc(C#N)cc1-c1ccc(OC(F)(F)F)cc1)c1ccc(C#N)cc1,"cell-free assay, competition with immobilised ligand",1 µM,remaining binding,100%
Cn1cc(-c2cccc(N3CCc4c(sc5c4CC(C)(C)C5)C3=O)c2CO)cc(Nc2ccncn2)c1=O,"enzyme activity, inhibitor",1 µM,inhibition,9%
N#CC1(c2ccccn2)CCN(Cc2cc(C(=O)O)c(=O)n3ccccc23)CC1,"cell-free assay, competition with immobilised ligand",1 µM,remaining binding,100%
COc1cc(Nc2ncc(F)c(Nc3ccc4c(n3)NC(=O)C(C)(C)O4)n2)cc(OC)c1OC,"binding, competition with immobilised ligand",10 µM,inhibition,96%
Nc1ncc(-c2nc(N3CCOCC3)nc(N3CCOCC3)n2)c(C(F)F)n1,"binding, competition with immobilised ligand",10 µM,remaining binding,100%
Cc1nn(C)cc1-c1nc2c(N3CCN(Cc4ccc(Cl)cc4)CC3)c(Cl)cnc2[nH]1,"binding, competition with immobilised ligand",1 µM,remaining binding,100%
CC(C)(C)c1cc(C=C(C#N)C#N)cc(Br)c1O,"enzyme activity, inhibitor",0.5 µM,remaining activity,99.3%
